From ChEMBL document CHEMBL1143873, “Synthesis and biological evaluation of 2-alkylaminoethyl-1,1-bisphosphonic acids against Trypanosoma cruzi and Toxoplasma gondii targeting farnesyl diphosphate synthase” (Bioorg Med Chem, 2008)

Columns and labels:
Trypanosoma cruzi [1] = test: Growth inhibition of Trypanosoma cruzi amastigotes in rat L6E9 cells at 10 uM; assay type: functional; conditions: read-out: GI
Toxoplasma gondii = test: Growth inhibition of Toxoplasma gondii tachyzoites in HFF cells; assay type: functional, organism-based
[2] = target: T1, Farnesyl diphosphate synthase (Trypanosoma cruzi, UniProt Q8WS26); test: Inhibition of Trypanosoma cruzi FPPS
T1 sequence (Q8WS26 whole entry): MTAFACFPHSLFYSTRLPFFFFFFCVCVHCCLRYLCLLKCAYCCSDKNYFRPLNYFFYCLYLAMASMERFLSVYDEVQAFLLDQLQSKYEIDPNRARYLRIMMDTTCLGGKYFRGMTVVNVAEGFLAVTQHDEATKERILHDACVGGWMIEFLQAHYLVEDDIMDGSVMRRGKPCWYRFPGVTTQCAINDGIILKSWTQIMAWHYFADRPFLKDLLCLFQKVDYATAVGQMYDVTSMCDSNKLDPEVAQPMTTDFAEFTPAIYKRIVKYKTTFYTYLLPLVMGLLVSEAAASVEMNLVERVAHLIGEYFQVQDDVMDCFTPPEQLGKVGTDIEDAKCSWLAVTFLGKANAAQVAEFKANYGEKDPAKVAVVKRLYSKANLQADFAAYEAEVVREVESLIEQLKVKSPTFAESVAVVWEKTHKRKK
Method in brief: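 Recombinant TcFPPS (10–20 ng) started into prewarmed buffer of 10 mM Hepes pH 7.4, 5 mM MgCl2, 2 mM DTT, 100 μM [4-14C]IPP, 100 μM DMAPP; 30 min at 37 °C; quenched with HCl, then alkalinised; hexane-extracted product counted by scintillation.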

[3] = target: T2, Farnesyl diphosphate synthase (Toxoplasma gondii, UniProt Q197X6); test: Inhibition of Toxoplasma gondii FPPS
T2 sequence (Q197X6 whole entry): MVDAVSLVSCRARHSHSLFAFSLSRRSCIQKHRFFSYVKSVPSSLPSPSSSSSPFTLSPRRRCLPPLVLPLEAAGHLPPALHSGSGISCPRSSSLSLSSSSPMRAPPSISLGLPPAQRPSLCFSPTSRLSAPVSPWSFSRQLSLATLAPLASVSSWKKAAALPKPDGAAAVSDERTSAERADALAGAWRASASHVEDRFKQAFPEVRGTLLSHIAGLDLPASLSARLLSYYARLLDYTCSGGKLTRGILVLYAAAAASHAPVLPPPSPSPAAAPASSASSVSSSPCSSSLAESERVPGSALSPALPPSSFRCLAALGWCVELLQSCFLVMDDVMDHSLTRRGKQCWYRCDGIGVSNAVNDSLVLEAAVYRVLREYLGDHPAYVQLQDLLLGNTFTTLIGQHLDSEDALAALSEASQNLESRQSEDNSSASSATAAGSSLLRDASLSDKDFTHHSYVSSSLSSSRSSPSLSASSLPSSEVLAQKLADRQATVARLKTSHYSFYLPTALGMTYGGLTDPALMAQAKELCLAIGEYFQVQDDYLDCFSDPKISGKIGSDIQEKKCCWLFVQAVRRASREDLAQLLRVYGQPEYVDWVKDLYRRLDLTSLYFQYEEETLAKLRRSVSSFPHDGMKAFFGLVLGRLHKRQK
Method in brief: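 Recombinant TgFPPS (10–20 ng) started into prewarmed buffer of 10 mM Hepes pH 7.4, 1 mM MgCl2, 2 mM DTT, 100 μM [4-14C]IPP, 100 μM DMAPP; 30 min at 37 °C; quenched with HCl, then alkalinised; hexane-extracted product counted by scintillation.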

Trypanosoma cruzi [4] = test: Growth inhibition of Trypanosoma cruzi amastigotes in rat L6E9 cells; assay type: functional, organism-based

## O=P(O)(O)C(CNC1CCCCC1)P(=O)(O)O
Trypanosoma cruzi [1]
  inhibition of growth at 10 µM: 36.3%
Toxoplasma gondii
  IC50: 57.3 µM
[2]
  IC50: 0.013 µM
[3]
  IC50: 0.337 µM

## O=P(O)(O)C(CNN1CCCC1)P(=O)(O)O
Trypanosoma cruzi [4]
  IC50: 14 µM
Toxoplasma gondii
  IC50: 13.3 µM
[2]
  IC50: 0.76 µM
[3]
  IC50: 0.361 µM

## O=P(O)(O)C(CNN1CCCCC1)P(=O)(O)O
Trypanosoma cruzi [4]
  IC50: 6.1 µM
Toxoplasma gondii
  IC50: 70.6 µM
[2]
  IC50: 0.287 µM
[3]
  IC50: 0.165 µM

## CCC(C)NCC(P(=O)(O)O)P(=O)(O)O (stereo not drawn)
Trypanosoma cruzi [4]
  IC50: > 50 µM
Toxoplasma gondii
  IC50: > 100 µM
[2]
  IC50: 0.944 µM
[3]
  IC50: 0.112 µM

## CCCNCC(P(=O)(O)O)P(=O)(O)O
Trypanosoma cruzi [4]
  IC50: > 50 µM
Toxoplasma gondii
  IC50: 6.33 µM
[2]
  IC50: 0.038 µM
[3]
  IC50: 0.298 µM

## CC(C)NCC(P(=O)(O)O)P(=O)(O)O
Trypanosoma cruzi [4]
  IC50: > 50 µM
Toxoplasma gondii
  IC50: 69.8 µM
[2]
  IC50: 1.4 µM
[3]
  IC50: 0.253 µM

## CC(C)CNCC(P(=O)(O)O)P(=O)(O)O
Trypanosoma cruzi [4]
  IC50: > 50 µM
Toxoplasma gondii
  IC50: 74.5 µM
[2]
  IC50: 0.515 µM
[3]
  IC50: 0.181 µM

## N#CSCCOc1ccc(Oc2ccccc2)cc1
Trypanosoma cruzi [4]
  IC50: 12 µM

## CCCCCNCC(P(=O)(O)O)P(=O)(O)O
Trypanosoma cruzi [4]
  IC50: 0.54 µM
Toxoplasma gondii
  IC50: > 50 µM
[2]
  IC50: 1.84 µM
[3]
  IC50: 0.08 µM

## CC(C)(C)NCC(P(=O)(O)O)P(=O)(O)O
Trypanosoma cruzi [4]
  IC50: 10 µM
Toxoplasma gondii
  IC50: 42.8 µM
[2]
  IC50: 1.21 µM
[3]
  IC50: 0.286 µM

## CCCCCCCNCC(P(=O)(O)O)P(=O)(O)O
Trypanosoma cruzi [4]
  IC50: 10 µM
Toxoplasma gondii
  IC50: > 50 µM
[2]
  IC50: 0.058 µM
[3]
  IC50: 0.095 µM

## CCCCCCC(O)(P(=O)(O)O)P(=O)(O)O
Trypanosoma cruzi [4]
  IC50: 18 µM

## CCCCNCC(P(=O)(O)O)P(=O)(O)O
Trypanosoma cruzi [4]
  IC50: 4.8 µM
Toxoplasma gondii
  IC50: 48.7 µM
[2]
  IC50: 2.28 µM
[3]
  IC50: 0.206 µM

## CCCCCCNCC(P(=O)(O)O)P(=O)(O)O
Trypanosoma cruzi [4]
  IC50: 0.84 µM
Toxoplasma gondii
  IC50: 9.37 µM
[2]
  IC50: 0.49 µM
[3]
  IC50: 0.137 µM

## CC(C)CCNCC(P(=O)(O)O)P(=O)(O)O
Trypanosoma cruzi [4]
  IC50: 10 µM
Toxoplasma gondii
  IC50: 36.9 µM
[2]
  IC50: 0.42 µM
[3]
  IC50: 0.275 µM

## CCCCCCCCNCC(P(=O)(O)O)P(=O)(O)O
Trypanosoma cruzi [4]
  IC50: 4.1 µM
Toxoplasma gondii
  IC50: 2.6 µM
[2]
  IC50: 1.01 µM
[3]
  IC50: 0.087 µM
